# Assay results collected from several papers.
# Lines come from different studies, so protocols differ.
# Target: Homeodomain-interacting protein kinase 3 (HIPK3, Homo sapiens, UniProt Q9H422)
SMILES,observed,mode,technique,concentration,quantity,result
CNC(=O)Nc1ccc2c(c1)[C@@]1(CC2)OC(=O)N(CC(=O)N(Cc2ccc(F)cc2)[C@@H](C)C(F)(F)F)C1=O,cell-free assay,,competition with immobilised ligand,1 µM,remaining binding,90%
O=C(O)c1ccc2c(c1)nc(NCCc1cccc(F)c1)c1ccncc12,enzyme activity,inhibitor,radiometric,1 µM,remaining activity,8%
Nc1ncnc2occ(-c3ccc(NC(=O)Nc4cc(C(F)(F)F)ccc4F)cc3)c12,cell-free assay,inhibitor,,20 µM,remaining signal,0.7%
COc1cccc(CCNc2nc3cc(C(=O)O)ccc3c3cncnc23)c1,enzyme activity,inhibitor,radiometric,1 µM,remaining activity,27%
C#Cc1cccc(Nc2ncnc3cc(OCCOC)c(OCCOC)cc23)c1,cell-free assay,,,0.5 µM,remaining signal,102%
O=C(O)c1ccc2c(c1)nc(Nc1ccccc1Cl)c1ncncc12,enzyme activity,inhibitor,radiometric,1 µM,remaining activity,17%
Cn1c(=O)n(-c2ccc(C(C)(C)C#N)cc2)c2c3cc(-c4cnc5ccccc5c4)ccc3ncc21,enzyme activity,inhibitor,,10 µM,remaining activity,102%
N#Cc1ccc(Nc2ccc3[nH]c(=O)[nH]c3c2)c(Cl)c1,cell-free assay,,competition with immobilised ligand,1 µM,remaining binding,94%
O=C1Nc2ccc(Cl)cc2C1=Cc1cc(Cl)c(O)c(Cl)c1,cell-free assay,,,0.5 µM,remaining signal,91.5%
CO[C@H]1CC[C@H](CNc2ccc(S(=O)(=O)NC(=O)c3ccc(N4CCN(CC5=C(c6ccc(Cl)cc6)CC(C)(C)CC5)CC4)cc3Oc3cnc4[nH]ccc4c3)cc2[N+](=O)[O-])CC1,cell-free assay,,competition with immobilised ligand,1 µM,remaining binding,100%
COc1cc2ncnc(Nc3ccc(Oc4ccccc4)c(C)c3C)c2cc1OC,enzyme activity,inhibitor,,1 µM,inhibition,1%
Cc1ccc(Nc2nccc(N(C)c3ccc4c(C)n(C)nc4c3)n2)cc1S(N)(=O)=O,enzyme activity,inhibitor,,10 µM,inhibition,20%
COc1cc(Nc2cnc(C#N)c(O[C@H](C)CN(C)C)n2)ncc1-c1cnn(C)c1,enzyme activity,inhibitor,radiometric,10 µM,remaining activity,111%
O=C(NC[C@@H]1[C@H]2CN(C(=O)OCc3cc(C(F)(F)F)cc(C(F)(F)F)c3)C[C@@H]12)c1ccc2[nH]nnc2c1,cell-free assay,,competition with immobilised ligand,1 µM,remaining binding,89%
COc1cc(-c2cc(-c3ccc(N4CCNCC4)cc3)cnc2C)cc(OC)c1OC,enzyme activity,inhibitor,,0.1 µM,inhibition,1%
O=C(O)c1ccc2c(c1)nc(NCCc1cccc(Cl)c1)c1ccncc12,enzyme activity,inhibitor,radiometric,1 µM,remaining activity,29%
O=C(NCc1ncc(C(F)(F)F)cc1Cl)c1ccc2c(c1)C1(CCS(=O)(=O)CC1)[C@H](C1CC1)N2S(=O)(=O)c1ccc(F)cc1,cell-free assay,,competition with immobilised ligand,1 µM,remaining binding,82%
FC(F)(F)Oc1cccc(-c2cnc3ccc(-c4ccncc4)nn23)c1,enzyme activity,inhibitor,radiometric,1 µM,activity vs control,44%
O=C(Nc1cccnn1)N1CC(C/C=C/c2cncc(Oc3ccc(C(F)(F)F)cn3)n2)C1,cell-free assay,,competition with immobilised ligand,1 µM,remaining binding,74%
N#Cc1cccc(Nc2nc3cc(C(=O)O)ccc3c3cncnc23)c1,enzyme activity,inhibitor,radiometric,1 µM,remaining activity,8%
CCN(CC)CCNC(=O)c1c(C)[nH]c(/C=C2\C(=O)Nc3ccc(F)cc32)c1C,enzyme activity,inhibitor,,10 µM,inhibition,82%
O=C(O)c1ccc2c(c1)nc(NCCc1ccccc1)c1ncncc12,enzyme activity,inhibitor,radiometric,1 µM,remaining activity,16%
O=C(Nc1cnn(-c2csc(C(=O)NC3COC3)c2)c1)Nc1c(F)cccc1Cl,enzyme activity,inhibitor,,5 µM,remaining activity,98.8%
Cc1c(C(=O)O)cc(-c2ccc(C3CCNCC3)cc2)c2ccc(-c3ccc(C(F)(F)F)cc3)cc12,binding,,competition with immobilised ligand,1 µM,remaining binding,100%
CC/C(=N\NC(=O)NCc1cccc(O)c1)c1ccc(O)c(C)c1O,enzyme activity,inhibitor,,0.1 µM,inhibition,2.5%
N#Cc1cccc(Nc2nc3cc(C(=O)O)ccc3c3cnccc23)c1,enzyme activity,inhibitor,radiometric,1 µM,remaining activity,13%
CNC(=O)c1cc(Oc2ccc(NC(=O)Nc3ccc(Cl)c(C(F)(F)F)c3)cc2)ccn1,cell-free assay,,,0.5 µM,remaining signal,85.7%
COc1cc2nccc(Oc3ccc(NC(=O)c4c5n(n(-c6ccc(F)cc6)c4=O)CCCC5)cc3)c2cc1OC,enzyme activity,inhibitor,,0.1 µM,inhibition,-8%
O=C(O)c1ccc2c(c1)nc(Nc1ccc3ccccc3c1)c1ncncc12,enzyme activity,inhibitor,radiometric,1 µM,remaining activity,3%
NS(=O)(=O)c1cc(NC(=O)Cc2ccccc2)ccc1Oc1cccc(Cl)c1,cell-free assay,,competition with immobilised ligand,1 µM,remaining binding,84%
